From ChEMBL document CHEMBL1129423, “Hypoglycemic activity of a series of alpha-alkylthio and alpha-alkoxy carboxylic acids related to ciglitazone” (J Med Chem, 1996)
The source made the active and inactive calls. The rule behind the calls is not given here.

Legend:
Mus musculus [1] = test: In vivo hypoglycemic activity expressed as percent glucose normalization in db/db mice at 0.1 mg/Kg; format: functional
Mus musculus [2] = test: In vivo hypoglycemic activity expressed as percent glucose normalization in db/db mice at 1 mg/Kg; format: functional
Mus musculus [3] = test: In vivo hypoglycemic activity expressed as percent glucose normalization in db/db mice at 0.01 mg/Kg; format: functional
Mus musculus [4] = test: In vivo hypoglycemic activity expressed as percent glucose normalization in db/db mice at 0.05 mg/Kg; format: functional
Mus musculus [5] = test: In vivo hypoglycemic activity expressed as percent glucose normalization in db/db mice at 5 mg/Kg; format: functional
Mus musculus [6] = test: In vivo hypoglycemic activity expressed as percent glucose normalization in ob/ob mice at 0.1 mg/Kg; format: functional
Outline: (§1)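 ob/ob mice received oral gavage once daily for 4 days in 0.25% (w/v) methylcellulose in water. Retro-orbital blood was taken before treatment and 24 h after the fourth dose. Glucose was measured by the hexokinase UV method. Results are % glucose normalization relative to vehicle (0%) and englitazone 100 mg/kg (100%), with significance at p<0.05.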

Mus musculus [7] = test: In vivo hypoglycemic activity expressed as percent glucose normalization in ob/ob mice at 0.01 mg/Kg; format: functional; outline: as §1
Mus musculus [8] = test: In vivo hypoglycemic activity expressed as percent glucose normalization in db/db mice at 0.25 mg/Kg; format: functional
Mus musculus [9] = test: In vivo hypoglycemic activity expressed as percent glucose normalization in ob/ob mice at 1 mg/Kg; format: functional; outline: as §1
Mus musculus [10] = test: In vivo hypoglycemic activity expressed as percent glucose normalization in db/db mice at 0.5 mg/Kg; format: functional
Mus musculus [11] = test: In vivo hypoglycemic activity expressed as percent glucose normalization in db/db mice at 2.5 mg/Kg; format: functional
Mus musculus [12] = test: In vivo hypoglycemic activity expressed as percent glucose normalization in db/db mice at 5 mg/Kg; Not tested; format: functional
Mus musculus [13] = test: In vivo hypoglycemic activity expressed as percent glucose normalization in db/db mice at 0.05 mg/Kg; Inactive; format: functional, organism-based
Mus musculus [14] = test: In vivo hypoglycemic activity expressed as percent glucose normalization in db/db mice at 0.1 mg/Kg; Inactive; format: functional, organism-based
Mus musculus [15] = test: In vivo hypoglycemic activity expressed as percent glucose normalization in ob/ob mice at 0.01 mg/Kg; Inactive; format: functional, organism-based; outline: as §1

| SMILES | Glucose normalisation (Mus musculus [1]) [%] | Glucose normalisation (Mus musculus [2]) [%] | Glucose normalisation (Mus musculus [3]) [%] | Glucose normalisation (Mus musculus [5]) [%] | Glucose normalisation (Mus musculus [10]) [%] | other results |
| --- | --- | --- | --- | --- | --- | --- |
| CCOC(Cc1ccc2oc(Cc3nc(-c4ccco4)oc3C)cc2c1)C(=O)O (stereo not drawn) | 100 | 100 | 63 | – | – | – |
| COC(Cc1ccc2oc(Cc3nc(-c4ccccc4)oc3C)cc2c1)C(=O)O (stereo not drawn) | 83 | 100 | 44 | 94 | – | Glucose normalisation (Mus musculus [4]): 82% |
| CCCOC(Cc1ccc2oc(Cc3nc(-c4ccccc4)oc3C)cc2c1)C(=O)O (stereo not drawn) | 100 | 100 | 43 | 100 | – | Glucose normalisation (Mus musculus [4]): 76% |
| Cc1oc(-c2ccccc2)nc1Cc1cc2cc(CC3SC(=O)NC3=O)ccc2o1 (stereo not drawn) | – | – | – | – | – | Glucose normalisation (Mus musculus [6]): 93%; Glucose normalisation (Mus musculus [7]): 76% |
| CCOC(Cc1ccc2oc(Cc3nc(-c4ccccc4)oc3C)cc2c1)C(=O)O (stereo not drawn) | 100 | – | 69 | 100 | – | Glucose normalisation (Mus musculus [8]): 100%; Glucose normalisation (Mus musculus [4]): 97% |
| Cc1cccc(-c2nc(Cc3cc4cc(CC5SC(=O)NC5=O)ccc4o3)c(C)o2)c1 (stereo not drawn) | – | – | – | – | – | Glucose normalisation (Mus musculus [9]): 100%; Glucose normalisation (Mus musculus [6]): 79%; Glucose normalisation (Mus musculus [7]): 78% |
| CCOC(CCc1ccc2oc(Cc3nc(-c4ccccc4)oc3C)cc2c1)C(=O)O (stereo not drawn) | – | 90 | – | 100 | 75 | Glucose normalisation (Mus musculus [8]): 13% |
| Cc1ccccc1-c1nc(Cc2cc3cc(CC4SC(=O)NC4=O)ccc3o2)c(C)o1 (stereo not drawn) | – | – | – | – | – | Glucose normalisation (Mus musculus [9]): 100%; Glucose normalisation (Mus musculus [6]): 91%; Glucose normalisation (Mus musculus [7]): 11% |
| CCO[C@H](Cc1ccc2oc(Cc3nc(-c4ccccc4)oc3C)cc2c1)C(=O)O | 19 | 74 | 16 | – | – | – |
| CCO[C@@H](Cc1ccc2oc(Cc3nc(-c4ccccc4)oc3C)cc2c1)C(=O)O | 100 | – | 78 | – | – | – |
| CCCCCCCCSC(Cc1ccc2oc(Cc3nc(-c4ccccc4)oc3C)cc2c1)C(=O)O (stereo not drawn) | 14 | 75 | – | 96 | 100 | Glucose normalisation (Mus musculus [8]): 99% |
| Cc1oc(-c2ccc(Cl)cc2)nc1Cc1cc2cc(CC3SC(=O)NC3=O)ccc2o1 (stereo not drawn) | – | – | – | – | – | Glucose normalisation (Mus musculus [9]): 100%; Glucose normalisation (Mus musculus [6]): 100%; Glucose normalisation (Mus musculus [7]): 0% |
| CCCS[C@@H](Cc1ccc2oc(Cc3nc(-c4ccccc4)oc3C)cc2c1)C(=O)O | – | 91 | – | – | 52 | Glucose normalisation (Mus musculus [11]): 69% |
| CCOC(Cc1ccc2oc(Cc3nc(-c4cccs4)oc3C)cc2c1)C(=O)O (stereo not drawn) | 100 | 100 | 98 | – | – | Glucose normalisation (Mus musculus [4]): 100% |
| Cc1oc(-c2ccccc2)nc1Cc1cc2cc(CC(Sc3ccccc3)C(=O)O)ccc2o1 (stereo not drawn) | 86 | 90 | – | 70 | 100 | Glucose normalisation (Mus musculus [8]): 92% |
| CCOC(C(=O)O)c1ccc2oc(Cc3nc(-c4ccccc4)oc3C)cc2c1 (stereo not drawn) | – | – | – | – | – | Glucose normalisation (Mus musculus [12]): 9% |
| Cc1oc(-c2ccccc2)nc1Cc1cc2cc(CC(OCc3ccccc3)C(=O)O)ccc2o1 (stereo not drawn) | 100 | – | 74 | – | – | Glucose normalisation (Mus musculus [4]): 100% |
| CCSC(Cc1ccc2oc(Cc3nc(-c4ccccc4)oc3C)cc2c1)C(=O)O (stereo not drawn) | – | 60 | – | 86 | 80 | Glucose normalisation (Mus musculus [8]): 3% |
| C=CCOC(Cc1ccc2oc(Cc3nc(-c4ccccc4)oc3C)cc2c1)C(=O)O (stereo not drawn) | 85 | 85 | 27 | 92 | – | Glucose normalisation (Mus musculus [4]): 91% |
| CCOC(Cc1ccc2oc(Cc3nc(-c4ccc(OC)cc4)oc3C)cc2c1)C(=O)O (stereo not drawn) | 100 | 100 | 46 | – | – | Glucose normalisation (Mus musculus [13]): inactive |
| CCCS[C@H](Cc1ccc2oc(Cc3nc(-c4ccccc4)oc3C)cc2c1)C(=O)O | – | 56 | – | – | 45 | Glucose normalisation (Mus musculus [11]): 75% |
| CSC(Cc1ccc2oc(Cc3nc(-c4ccccc4)oc3C)cc2c1)C(=O)O (stereo not drawn) | 26 | 89 | – | – | 100 | Glucose normalisation (Mus musculus [8]): 16% |
| C#CCOC(Cc1ccc2oc(Cc3nc(-c4ccccc4)oc3C)cc2c1)C(=O)O (stereo not drawn) | – | 74 | – | 100 | – | – |
| Cc1oc(-c2cccc(F)c2)nc1Cc1cc2cc(CC3SC(=O)NC3=O)ccc2o1 (stereo not drawn) | – | – | – | – | – | Glucose normalisation (Mus musculus [9]): 100%; Glucose normalisation (Mus musculus [6]): 88%; Glucose normalisation (Mus musculus [7]): 12% |
| Cc1oc(-c2ccccc2)nc1Cc1cc2cc(CC(SCc3ccccc3)C(=O)O)ccc2o1 (stereo not drawn) | – | 88 | – | 100 | 93 | Glucose normalisation (Mus musculus [14]): inactive; Glucose normalisation (Mus musculus [8]): 72% |
| Cc1oc(C2CCCCC2)nc1Cc1cc2cc(CC3SC(=O)NC3=O)ccc2o1 (stereo not drawn) | – | – | – | – | – | Glucose normalisation (Mus musculus [15]): inactive; Glucose normalisation (Mus musculus [9]): 100%; Glucose normalisation (Mus musculus [6]): 90% |
| Cc1oc(-c2ccccc2)nc1Cc1cc2cc(CC(OCCCO)C(=O)O)ccc2o1 (stereo not drawn) | 91 | – | – | – | – | Glucose normalisation (Mus musculus [4]): 19% |
| CCCSC(Cc1ccc2oc(Cc3nc(-c4ccccc4)oc3C)cc2c1)C(=O)O (stereo not drawn) | – | 69 | – | 94 | 82 | Glucose normalisation (Mus musculus [8]): 39% |
